# Compounds with a hit are over-represented: about 2.3% of the library has one in this group of screens.
# TRPC4 agonist: activators of mouse TRPC4 channel, primary screen, Fluo4 calcium, HEK293 TRPC4beta/mu-opioid cells; AID 2237, 2010; Fluo4 calcium fluorescence; stronger effect = higher value; B-score at 10 µM; Short transient receptor potential channel 4 (Mus musculus), Q9QUQ5; actives 0.49% (n = 310,000);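 active = B-score above 5 SD of library B-scores, and initial fluorescence ratio not above library mean plus 5 SD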;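 note: positive B-score marks a calcium rise read as TRPC4 activation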
#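 Material: HEK293 stable line with TRPC4beta plus mu-opioid receptor; technique: Fluo4 calcium-sensitive dye fluorescence, kinetic, 1 Hz baseline; timing: Fluo4 dye loading 45 min at room temperature, 110 s recording; controls: assay buffer as low control, maximal DAMGO as high control; read-out: integrated baseline-normalised fluorescence ratio, converted to per-well B score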
# TRPC4 PAM: positive allosteric modulators of TRPC4, primary screen, cell-based, mouse TRPC4beta, HEK293 mu-opioid, Fluo-4 calcium. Short transient receptor potential channel 4 (Mus musculus), Q9QUQ5. DAMGO EC20, Fluo-4 Ca2+ flux; stronger effect = higher value. B-score at 10 µM. actives 0.42% (n = 310,000);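 active = B-score of calcium response area above 5 SD of library B-scores, with initial fluorescence ratio within 5 SD of library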;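 note: B-score of integrated fluorescence ratio over time as area under calcium response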
# TRPC6 inhibitor: mouse TRPC6 channel inhibitors, primary screen, cell-based, HEK293, membrane potential dye; actives 1.1% (n = 310,000); AID 2553, 2010; ACh-evoked depolarization; stronger effect = lower value; B-score at 10 µM; Short transient receptor potential channel 6 (Mus musculus), Q61143;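 active = B-score under library mean minus 3 SD, initial fluorescence not abnormally high, positive integrated signal ratio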;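 note: B-score derived from integrated fluorescence ratio over the kinetic read; more negative B-score means stronger inhibition of depolarization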
# Target sequence (Q61143 whole entry, looked up): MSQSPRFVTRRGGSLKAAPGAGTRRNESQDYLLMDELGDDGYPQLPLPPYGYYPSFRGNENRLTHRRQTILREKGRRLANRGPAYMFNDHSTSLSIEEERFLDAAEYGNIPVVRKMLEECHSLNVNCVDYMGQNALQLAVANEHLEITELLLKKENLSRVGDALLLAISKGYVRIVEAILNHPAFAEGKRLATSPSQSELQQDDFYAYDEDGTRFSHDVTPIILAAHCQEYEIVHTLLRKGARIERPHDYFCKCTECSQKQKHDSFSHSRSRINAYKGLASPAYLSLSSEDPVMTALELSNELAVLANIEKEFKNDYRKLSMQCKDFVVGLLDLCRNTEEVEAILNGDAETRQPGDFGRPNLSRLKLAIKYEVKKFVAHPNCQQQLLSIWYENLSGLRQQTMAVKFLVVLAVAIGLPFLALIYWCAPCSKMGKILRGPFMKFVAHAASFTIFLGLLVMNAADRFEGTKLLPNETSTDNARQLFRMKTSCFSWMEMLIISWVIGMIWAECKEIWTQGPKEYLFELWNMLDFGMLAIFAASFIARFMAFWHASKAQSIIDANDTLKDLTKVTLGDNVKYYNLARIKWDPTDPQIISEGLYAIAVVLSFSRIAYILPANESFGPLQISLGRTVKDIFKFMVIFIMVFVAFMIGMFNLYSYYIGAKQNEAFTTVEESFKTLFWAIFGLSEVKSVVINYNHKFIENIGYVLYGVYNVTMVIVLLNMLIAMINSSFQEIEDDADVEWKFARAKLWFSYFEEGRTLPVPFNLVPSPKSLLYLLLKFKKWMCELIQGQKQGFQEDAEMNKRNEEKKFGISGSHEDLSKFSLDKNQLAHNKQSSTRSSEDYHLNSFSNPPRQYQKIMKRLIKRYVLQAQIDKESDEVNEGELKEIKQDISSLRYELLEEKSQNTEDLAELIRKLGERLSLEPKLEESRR
# TRPC6 act: mouse TRPC6 channel activators, primary screen, cell-based, HEK293, membrane potential dye. Short transient receptor potential channel 6 (Mus musculus), Q61143. HEK293-TRPC6 membrane potential dye fluorescence; stronger effect = higher value. B-score at 10 µM. actives 0.13% (n = 310,000). AID 2550, 2010;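 active = B-score of the integrated fluorescence ratio above library mean plus 3 SD, and starting fluorescence ratio within library mean plus 5 SD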;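 note: higher score means more depolarization so channel activation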
# TRPC4 inh: inhibitors of mouse TRPC4 channel, primary screen, Fluo4 calcium, HEK293 TRPC4beta/mu-opioid cells; DAMGO-evoked Fluo4 calcium flux; stronger effect = lower value; B-score at 10 µM; AID 2247, 2010; actives 0.39% (n = 300,000);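 active = B-score over 3 SD under the library average, no early fluorescence shift, positive overall ratio signal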
#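 Assay system: HEK293 cells with stable TRPC4beta plus mu-opioid receptor expression. Dosing: single dose. Measured by: Fluo4 Ca2+ flux fluorescence. Also added: DAMGO in two steps, submaximal then maximal. Read-out: B score from integrated Fluo4 fluorescence ratio.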
# TRPC4 spec 2: mouse TRPC4 off-target activity of TRPC6 inhibitors, second screen. shares compounds with TRPC6 inhibitor. HEK293 TRPC4/MOR, membrane potential dye fluorescence; channel activated by saturating DAMGO dose. inhibition, % at 10 µM. actives 42% (n = 920);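 active = compounds whose fluorescence signal differed from control wells by over 3 SD, either direction, in both duplicate plates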
# TRPC4 spec: mouse TRPC4 modulation by TRPC6 hits, confirmation, selectivity assay for TRPC6 inhibitor project, cell-based, HEK293 TRPC4/mu-opioid, membrane potential dye; shares compounds with TRPC6 inhibitor; membrane potential fluorescence; activity change, negative = inhibition, % at 10 µM; actives 61% (n = 920);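 active = rise or fall in signal beyond 3 SD of buffer-only wells in both replicate plates, either sign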;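 note: integrated kinetic ratio of fluorescence range over baseline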
# HEK293 MPD ctr 2-1: nonspecific membrane potential effects, parental HEK293, confirmation, counter-screen for TRPC6 inhibitor project, cell-based, second counter screen; shares compounds with TRPC6 inhibitor; parental HEK293 membrane potential dye fluorescence; maximal acetylcholine challenge after compound addition; signal change vs control, % at 10 µM; actives 31% (n = 920);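 active = membrane potential signal moving either way by over 3 SD of the maximum-effect control, in both duplicate plates, meaning non-specific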
# HEK293 MPD ctr-1: membrane potential modulation in parental HEK293, confirmation, counter-screen for TRPC6 inhibitor project, cell-based; actives 60% (n = 920); parental HEK293 membrane potential dye fluorescence; shares compounds with TRPC6 inhibitor; membrane potential signal change, % at 10 µM;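 active = membrane potential signal shifting up or down by more than 3 SD of buffer-only wells, on both duplicate plates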
# HEK293 MPD ctr-2: parental HEK293 membrane potential modulation, confirmation, counter-screen for TRPC6 modulator project, cell-based; shares compounds with TRPC6 inhibitor; membrane potential signal change, % at 10 µM; membrane potential dye fluorescence; actives 51% (n = 2,400);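 active = membrane potential signal moves up or down beyond 5 SD from buffer-only wells, on both duplicate plates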
# HEK293 MPD ctr 2-2: second check of TRPC6 modulator effects in parental HEK293 cells; shares compounds with TRPC6 inhibitor; membrane potential dye fluorescence; after compound, maximal acetylcholine stimulation; inhibition, % at 10 µM; actives 14% (n = 2,400);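 active = membrane potential signal drops by more than 5 SD from the mean control signal, in both duplicate plates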;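 note: plate controls were acetylcholine ECmax control wells for no effect and buffer only wells for full effect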
# TRPC4/MOR mod: TRPC4 modulation by TRPC6 hit compounds, confirmation, selectivity assay for TRPC6 modulator project, cell-based, HEK293 TRPC4/mu-opioid, membrane potential dye, mouse; shares compounds with TRPC6 inhibitor; membrane potential fluorescence; percent change from control (negative = decrease, positive = increase), % at 10 µM; actives 69% (n = 2,400);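 active = membrane potential signal moved up or down beyond 5 SD of buffer control wells, in both duplicate plates, actives on both sides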;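 note: plate controls were assay buffer wells for no effect and DAMGO maximal-effect wells for full effect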
# TRPC4 ctr inh 2: mouse TRPC4 off-target activity of TRPC6 modulators, second screen | inhibition, % at 10 µM | HEK293 TRPC4/mu-opioid, membrane potential dye fluorescence; stimulated with maximal-effect DAMGO | actives 55% (n = 2,400) | AID 488928 | shares compounds with TRPC6 inhibitor;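 active = drop in membrane potential signal beyond 5 SD of the control wells in both duplicate plates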;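 note: TRPC4 counter screen for TRPC6 hits run under conditions tuned for TRPC6 not TRPC4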
# TRPC6 block conf: mouse TRPC6 channel inhibitors, confirmation, HEK293 cells, membrane potential dye, duplicate. shares compounds with TRPC6 inhibitor. ACh-evoked depolarization. actives 43% (n = 3,300). inhibition, % at 10 µM. AID 488960, 2010;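 active = fluorescence ratio falls more than 5 SD below the full-stimulation control mean, in both duplicate runs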;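 note: integrated fluorescence ratio of peak minus minimum over baseline after agonist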
# TRPC6 act confirm: mouse TRPC6 channel activators, confirmation, HEK293 cells, membrane potential dye, duplicate. actives 11% (n = 2,800). HEK293-TRPC6 membrane potential dye fluorescence, FDSS. shares compounds with TRPC6 inhibitor. activation, % at 10 µM. AID 488961, 2010;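 active = ratio signal rise beyond 5 SD above unstimulated control wells' mean, seen in both duplicate runs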;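 note: plate controls were buffer EC0 wells for no effect and acetylcholine ECmax response for full effect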
# Numbers without * were called inactive; i = inactive; / = no result shown.
SMILES,TRPC4 agonist,TRPC4 PAM,TRPC6 inhibitor,TRPC6 act,TRPC4 inh,HEK293 MPD ctr-2,HEK293 MPD ctr 2-2,TRPC4/MOR mod,TRPC4 ctr inh 2,TRPC6 block conf,TRPC6 act confirm,others
Cc1nc2cc(C(F)(F)F)ccc2n1C1CCN(CC(=O)N2CCOCC2)CC1,i,i,-5.21*,i,i,i,i,i,i,i,i,
O=C(Cn1nnc(-c2ccccc2)n1)c1ccccc1,i,i,i,i,i,/,/,/,/,/,/,
CC1CCN(Cc2c(C(=O)N/N=C/c3cc(Cl)ccc3O)nnn2-c2nonc2N)CC1,i,i,-5.52*,i,i,i,i,i,i,i,i,
Cc1cc(OCC(=O)NCCCn2ccnc2)c2c(C)c(C)c(=O)oc2c1,i,i,-6.13*,i,i,-276.0%*,i,-48.5%*,36.5%*,i,i,
CN1CCN(CCCNC(=O)c2ccc3c(c2)N(Cc2ccccc2)CCS3)CC1,i,i,-7.93*,i,i,/,/,/,/,i,i,TRPC4 spec 2=62.5%*;TRPC4 spec=i;HEK293 MPD ctr 2-1=i;HEK293 MPD ctr-1=i
Cn1c(=O)c(C#N)c(-c2ccc(F)cc2)c2cc(C(=O)c3cc(Cl)cc(Cl)c3O)cnc21,i,i,-9.38*,i,i,/,/,/,/,76.2%*,i,TRPC4 spec 2=43.5%*;TRPC4 spec=-13.3%*;HEK293 MPD ctr 2-1=i;HEK293 MPD ctr-1=-158.5%*
CCC[N+]1(CC#CC(O)(c2ccccc2)C2CCCCC2)CCCCC1 (stereo not given),i,i,i,i,i,/,/,/,/,/,/,
COC(=O)C[C@H]1c2cc(C(F)(F)F)ccc2S(=O)(=O)N1C(C)(C)C,i,i,i,i,/,/,/,/,/,/,/,
O=[N+]([O-])c1cc(/C=N/n2cnnc2)ccc1N1CCCC1,i,i,-5.17*,i,i,-76.0%*,i,-15.0%*,i,i,i,
O=C(CCN1C(=O)c2ccc([N+](=O)[O-])cc2C1=O)Nc1ccccc1C(=O)O,i,i,i,i,i,/,/,/,/,/,/,
COCCn1c(SCc2nc3ccccc3c(=O)[nH]2)nc2ccccc2c1=O,i,i,i,i,i,/,/,/,/,/,/,
COc1ccc(CNC(=O)CN(Cc2ccc(OC)cc2)C(=O)CCC(=O)Nc2ccccn2)cc1,i,i,i,i,i,/,/,/,/,/,/,
Cc1ccc(Nc2nc3ccccc3c(=O)[nH]2)cc1C,i,i,i,i,i,/,/,/,/,/,/,
CN(CCNC(=O)C1CCN(c2ncnc3c2nc2n3CCCCC2)CC1)Cc1ccccc1,i,i,i,i,i,/,/,/,/,/,/,
COc1ccccc1CNC1CCCc2ccccc21 (stereo not given),i,i,-7.43*,i,i,/,/,/,/,64.8%*,/,TRPC4 spec 2=i;TRPC4 spec=19.9%*;HEK293 MPD ctr 2-1=i;HEK293 MPD ctr-1=9.1%*
O=C(CN(C(=O)c1csnn1)c1ccc2c(c1)OCCO2)NCc1ccccc1,i,i,i,i,i,/,/,/,/,/,/,
CN1CCN(NC(=O)CN2C(=O)/C(=C/c3ccccc3Cl)SC2=S)CC1,i,i,-8.32*,i,i,/,/,/,/,61.2%*,i,TRPC4 spec 2=63.5%*;TRPC4 spec=i;HEK293 MPD ctr 2-1=i;HEK293 MPD ctr-1=-130.5%*
CCN(CC)CCn1c(NCc2nc3ccccc3n2Cc2ccccc2)nc2ccccc21,i,i,-7.1*,i,i,/,/,/,/,53.0%*,i,TRPC4 spec 2=36.5%*;TRPC4 spec=18.0%*;HEK293 MPD ctr 2-1=275.5%*;HEK293 MPD ctr-1=8.3%*
O=S(=O)(Cc1ccc(Cl)cc1)NCc1ccc2c(c1)OCO2,i,i,i,i,i,/,/,/,/,/,/,
Cc1cccn2c(=O)c3cc(C(=O)NCC4CCCO4)c(=N)n(C4CCCC4)c3nc12 (stereo not given),i,i,-5.77*,i,i,-81.5%*,i,-16.5%*,31.5%*,i,i,
CCN1CCN(CCn2c(=S)[nH]c3ccccc3c2=O)CC1,i,i,-6.33*,i,i,i,i,i,i,41.0%*,i,
CCN1C(=O)C(CC(=O)Nc2ccc(F)cc2)N(CCCN2CCN(c3ccc(F)cc3)CC2)C1=S (stereo not given),i,i,-6.48*,i,i,i,i,i,47.0%*,44.0%*,i,
COc1ccc(C(=O)NCCC2=CCCCC2)cc1OC1CCN(C(C)C)CC1,i,i,i,i,i,/,/,/,/,/,/,

# Source: PubChem BioAssay (Johns Hopkins Ion Channel Center)
